Twelve compounds from ChEMBL document CHEMBL1154853, “New 1,3-oxazolo[4,5-c]quinoline derivatives: synthesis and evaluation of antibacterial and antituberculosis properties” (2010) can be followed below.

In brackets after ≈: the same amount, converted by molar mass.

Common to all, as to format: functional
The subject of test [1] is Staphylococcus aureus. Put plainly: Antimicrobial activity against Staphylococcus aureus […] after 16 to 18 hrs by serial dilution method. The essentials: (§1)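 Tube broth dilution: serial drug dilutions in Mueller Hinton broth, pH adjusted to 5.0 with phosphate buffer. A standardized bacterial suspension was inoculated and incubated 16-18 h at 37 °C. MIC was read as the lowest drug concentration with no visible growth. Ciprofloxacin served as the reference.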

For test [2], the system named is Escherichia coli. Put plainly: Antimicrobial activity against Escherichia coli […] after 16 to 18 hrs by serial dilution method. In outline:
as §1

Test [3] concerns Pseudomonas aeruginosa. The test can be described thus: Antimicrobial activity against Pseudomonas aeruginosa ATTC 27853 after 16 to 18 hrs by serial dilution method. The essentials: as §1
The subject of test [4] is Klebsiella pneumoniae. Put plainly: Antimicrobial activity against Klebsiella pneumoniae after 16 to 18 hrs by serial dilution method. The essentials:
as §1

Test [5] has as its system Staphylococcus aureus. Put plainly: Antimicrobial activity against Staphylococcus aureus […] at MIC after 3 to 4 days by disc diffusion method.
Test [6] concerns Escherichia coli. The test can be described thus: Antimicrobial activity against Escherichia coli […] at MIC after 3 to 4 days by disc diffusion method.
The subject of test [7] is Pseudomonas aeruginosa. Put plainly: Antimicrobial activity against Pseudomonas aeruginosa ATTC 27853 at MIC after 3 to 4 days by disc diffusion method.
Test [8] relates to Klebsiella pneumoniae. The test can be described thus: Antimicrobial activity against Klebsiella pneumoniae at MIC after 3 to 4 days by disc diffusion method.
Test [9] relates to Mycobacterium tuberculosis. The test can be described thus: Antitubercular activity against Mycobacterium tuberculosis H37Rv after 24 hrs by broth microdilution method. The essentials:
(§2)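 M. tuberculosis H37Rv grown in Middlebrook 7H9 with 10% OADC, diluted to McFarland 1, 50 µl added to 150 µl fresh medium. Compounds from 2 mg/mL DMF stocks tested at 1, 10 and 100 µg/mL; DMF-only controls. 7 days at 37 °C, then 0.01% resazurin added with 24 h further incubation. MIC = lowest concentration preventing blue-to-pink change.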

Test [10] relates to Mycobacterium tuberculosis. Put plainly: Antitubercular activity against Mycobacterium tuberculosis H37Rv at MIC after 24 hrs by broth microdilution method. The essentials:
as §2

`CCCCCNC(=O)Nc1c(-c2cccc(F)c2)nc2ccccc2c1O`: the minimal inhibitory concentration (MIC) is 12.5 µg/mL (≈ 34 µM) in test [1]; 6.25 µg/mL (≈ 17 µM) in test [2]; 12.5 µg/mL (≈ 34 µM) in test [3]; 12.5 µg/mL (≈ 34 µM) in test [4]; over 100 µg/mL in test [9]. Besides, the “diameter of the inhibition zone (DIZ)” value in test [5] was found to be 12 mm; in [6], 22 mm; in test [7], 11 mm; in [8], 12 mm. Moreover, the “inhibition (INH)” value in test [10] is 0%.
In the case of `CCCCCNc1nc2c(-c3ccc(F)cc3)nc3ccccc3c2o1`, the MIC was 50 µg/mL (≈ 143 µM) in test [1]; 50 µg/mL (≈ 143 µM) in [2]; 50 µg/mL (≈ 143 µM) in test [3]; 50 µg/mL (≈ 143 µM) in test [4]; over 100 µg/mL in test [9]. For the same compound, the “diameter of the inhibition zone (DIZ)” value in test [5], in [6], in test [7] and in test [8] was under 10 mm each time. Moreover, the “inhibition (INH)” value in test [10] worked out at 0%.
For `Fc1ccc(-c2nc3ccccc3c3oc(Nc4cccc(Cl)c4)nc23)cc1`, the minimal inhibitory concentration (MIC) in test [1] was 6.25 µg/mL (≈ 16 µM); in test [2], 6.25 µg/mL (≈ 16 µM); in test [3], 6.25 µg/mL (≈ 16 µM); in test [4], 6.25 µg/mL (≈ 16 µM); in test [9], 1 µg/mL (≈ 2.57 µM). In addition, the “diameter of the inhibition zone (DIZ)” value was determined as 22 mm in test [5], 26 mm in [6], 24 mm in [7] and 21 mm in test [8]. For the same compound, the “inhibition (INH)” value in test [10] worked out at 99%.
On to `Cc1cc(C)cc(NC(=O)Nc2c(-c3ccc(F)cc3)nc3ccccc3c2O)c1`, for which the MIC in test [1] was 50 µg/mL (≈ 125 µM); in [2], 50 µg/mL (≈ 125 µM); in test [3], 50 µg/mL (≈ 125 µM); in test [4], 50 µg/mL (≈ 125 µM); in test [9], over 100 µg/mL. Also, the “diameter of the inhibition zone (DIZ)” value in test [5], in test [6], in test [7] and in [8] was under 10 mm each time. Also, the “inhibition (INH)” value in [10] is on record as 0%.
Regarding `Fc1cccc(-c2nc3ccccc3c3oc(Nc4ccccc4)nc23)c1`, the MIC was determined as 6.25 µg/mL (≈ 17.6 µM) in test [1]; 6.25 µg/mL (≈ 17.6 µM) in test [2]; 6.25 µg/mL (≈ 17.6 µM) in [3]; 6.25 µg/mL (≈ 17.6 µM) in test [4]; 10 µg/mL (≈ 28.1 µM) in test [9]. For the same compound, the “diameter of the inhibition zone (DIZ)” value in test [5] came out at 20 mm; in test [6], 26 mm; in test [7], 22 mm; in test [8], 20 mm. In [10], the “inhibition (INH)” value worked out at 95%.
For `N#Cc1cccc(NC(=O)Nc2c(-c3cccc(F)c3)nc3ccccc3c2O)c1`, the MIC in test [1] is 6.25 µg/mL (≈ 15.7 µM); in test [2] it was 6.25 µg/mL (≈ 15.7 µM); in [3], 6.25 µg/mL (≈ 15.7 µM); in test [4], 6.25 µg/mL (≈ 15.7 µM); in test [9], over 100 µg/mL. In addition, the “diameter of the inhibition zone (DIZ)” value in test [5] is reported as 19 mm; in test [6], 23 mm; in test [7] it was 19 mm; in test [8] it was 18 mm. Further, the “inhibition (INH)” value in test [10] is on record as 0%.
As to `O=C(Nc1cccc(Cl)c1)Nc1c(-c2ccc(F)cc2)nc2ccccc2c1O`, the MIC worked out at 6.25 µg/mL (≈ 15.3 µM) in [1]; 6.25 µg/mL (≈ 15.3 µM) in test [2]; 6.25 µg/mL (≈ 15.3 µM) in [3]; 6.25 µg/mL (≈ 15.3 µM) in test [4]; 10 µg/mL (≈ 24.5 µM) in [9]. In addition, the “diameter of the inhibition zone (DIZ)” value in [5] stood at 18 mm; in test [6], 22 mm; in test [7], 20 mm; in [8], 20 mm. In [10], the “inhibition (INH)” value was 95%.
In the case of `COc1ccccc1NC(=O)Nc1c(-c2ccc(F)cc2)nc2ccccc2c1O`, the MIC is 6.25 µg/mL (≈ 15.5 µM) in test [1]; 6.25 µg/mL (≈ 15.5 µM) in test [2]; 6.25 µg/mL (≈ 15.5 µM) in test [3]; 6.25 µg/mL (≈ 15.5 µM) in test [4]; 1 µg/mL (≈ 2.48 µM) in [9]. The “diameter of the inhibition zone (DIZ)” value in test [5] was determined as 17 mm; in test [6], 21 mm; in test [7], 16 mm; in test [8] it was 19 mm. Also, the “inhibition (INH)” value in [10] came out at 99%.
Consider `CSc1ccc(Nc2nc3c(-c4cccc(F)c4)nc4ccccc4c3o2)cc1`, for which the MIC in test [1] was 6.25 µg/mL (≈ 15.6 µM); in [2], 6.25 µg/mL (≈ 15.6 µM); in [3], 6.25 µg/mL (≈ 15.6 µM); in [4] it was 6.25 µg/mL (≈ 15.6 µM); in [9] it was 10 µg/mL (≈ 24.9 µM). In addition, the “diameter of the inhibition zone (DIZ)” value in test [5] was found to be 20 mm; in test [6], 23 mm; in test [7], 20 mm; in test [8] it was 22 mm. In test [10], the “inhibition (INH)” value is reported as 95%.
With `Cc1cc(C)cc(Nc2nc3c(-c4ccc(F)cc4)nc4ccccc4c3o2)c1`, the MIC was 12.5 µg/mL (≈ 32.6 µM) in [1]; 6.25 µg/mL (≈ 16.3 µM) in test [2]; 12.5 µg/mL (≈ 32.6 µM) in [3]; 12.5 µg/mL (≈ 32.6 µM) in [4]; 10 µg/mL (≈ 26.1 µM) in test [9]. For the same compound, the “diameter of the inhibition zone (DIZ)” value is 11 mm in test [5], 24 mm in test [6], 14 mm in test [7] and 12 mm in [8]. Also, in test [10], the “inhibition (INH)” value is 95%.
For the compound `O=C(Nc1ccccc1)Nc1c(-c2cccc(F)c2)nc2ccccc2c1O`, the MIC in [1] turned out to be 6.25 µg/mL (≈ 16.7 µM); in test [2], 6.25 µg/mL (≈ 16.7 µM); in test [3], 6.25 µg/mL (≈ 16.7 µM); in test [4], 6.25 µg/mL (≈ 16.7 µM); in test [9], 10 µg/mL (≈ 26.8 µM). Further, the “diameter of the inhibition zone (DIZ)” value was 17 mm in test [5], 20 mm in test [6], 18 mm in [7] and 20 mm in [8]. Besides, the “inhibition (INH)” value in test [10] was determined as 95%.
As for `O=C(NCCc1ccccc1)Nc1c(-c2cccc(F)c2)nc2ccccc2c1O`, the MIC was 50 µg/mL (≈ 125 µM) in [1]; 50 µg/mL (≈ 125 µM) in test [2]; 50 µg/mL (≈ 125 µM) in [3]; 50 µg/mL (≈ 125 µM) in test [4]; over 100 µg/mL in test [9]. In addition, the “diameter of the inhibition zone (DIZ)” value in test [5], in test [6], in test [7] and in test [8] was under 10 mm each time. For the same compound, the “inhibition (INH)” value in [10] is given as 0%.
